In ChEMBL document CHEMBL1821702, “8,8-Dimethyldihydroberberine with improved bioavailability and oral efficacy on obese and diabetic mouse models” (Bioorg Med Chem, 2010):
The source made the active and inactive calls. No cut-off for these calls is given here.

Legend:
[1] = species: Rattus norvegicus; experiment: Inhibition of electron transport protein complex 1-mediated cellular respiration in rat liver mitochondria assessed as consumption of oxygen at 2.5 to 40 uM using pyruvate as substrate
Outline: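 Mitochondria isolated from rat liver. Complex I substrates 5 mM pyruvate plus 2 mM malate, with excess ADP (2.4 mM). Oxygen consumption read as dose–response. Three independent experiments, n = 5–7.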

[2] = species: Rattus norvegicus; experiment: Induction of AMPK-dependent ACC phosphorylation in 2 hrs serum starved rat differentiated L6 myotubes after 1 hr
Outline: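 Fully differentiated L6 myotubes were serum-starved 2 h, then treated 1 h across a dose series. Phospho-AMPK (Thr172) and phospho-ACC (Ser79) were detected by Western blot. Three independent experiments.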

[3] = system: Mus musculus; experiment: Antidiabetic activity in C57BLKS/J-db/db mouse assessed as alleviation of glucose tolerance at 50 mg/kg/day, po for 3 weeks measured after 15 mins by intraperitoneal glucose tolerance test; assay type: functional, organism-based
Outline: (§1)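 Male and female C57BLKS/J-db/db mice, randomized at 6 weeks of age by body weight and fed glucose, were gavaged once daily in vehicle (0.5% microcrystalline cellulose, 1.6% lactose). For ipGTT, D-glucose was given at 2 g/kg ip, and blood glucose was read by glucometer at 0, 15, 30, 60, 90 and 120 min.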

[4] = system: Mus musculus; experiment: Antidiabetic activity in C57BLKS/J-db/db mouse assessed as decrease in fed blood glucose level at 50 mg/kg/day, po for 4 weeks; assay type: functional; design: scale not given: the % may be the effect or the level left
[5] = system: L6; experiment: Increase in glucose uptake in rat differentiated L6 myotubes after 1 hr; assay type: functional, cell-based
Outline: (§2)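 Fully differentiated L6 myotubes were serum-starved 2 h, then treated with compound for 15 min to 2 h (dose series at 1 h). Glucose uptake was measured relative to DMSO control. Mean of three independent experiments ± SE.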

[6] = system: Mus musculus; experiment: Antidiabetic activity in high fat diet-fed C57BL/6J mouse assessed as decrease in plasma insulin level at 15 mg/kg/day, po for 4 weeks; assay type: functional; design: scale not given: the % may be the effect or the level left
Outline: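 DIO male C57BL/6J mice (60 kcal% fat diet for 8 weeks) were gavaged daily in 0.5% microcrystalline cellulose/1.6% lactose vehicle. Plasma insulin was determined by ELISA after 4 weeks of treatment. Mean ± SE, n = 5–8.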

[7] = system: Mus musculus; experiment: Antidiabetic activity in high fat diet-fed C57BL/6J mouse assessed as increase in glucose tolerance at 15 mg/kg/day, po for 4 weeks measured after 120 mins by intraperitoneal glucose tolerance test; assay type: functional, organism-based
Outline: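 High-fat-diet (60 kcal%, 8 weeks) male C57BL/6J mice were randomized by body weight and fed glucose, then dosed orally once daily in cellulose/lactose vehicle. ipGTT was done at 4 weeks: D-glucose 2 g/kg ip, glucometer readings at 0, 15, 30, 60, 90 and 120 min. n = 5–8.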

[8] = system: L6; experiment: Increase in glucose uptake in rat differentiated L6 myotubes after 2 hrs; assay type: functional; outline: as §2
[9] = system: Mus musculus; experiment: Antidiabetic activity in C57BLKS/J-db/db mouse assessed as alleviation of glucose tolerance at 50 mg/kg/day, po for 3 weeks measured after 90 mins by intraperitoneal glucose tolerance test; assay type: functional, organism-based; outline: as §1
[10] = system: Mus musculus; experiment: Antidiabetic activity in C57BLKS/J-db/db mouse assessed as reduction of fasting blood glucose level at 50 mg/kg/day, po for 3 weeks; assay type: functional; design: scale not given: the % may be the effect or the level left
[11] = system: Mus musculus; experiment: Toxicity in high fat diet-fed C57BL/6J mouse assessed as change in food intake at 15 mg/kg/day, po for 6 weeks; assay type: organism-based; design: route oral; conditions: in vivo, 1008 h
Outline: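 Male C57BL/6J mice (purchased at 6 weeks of age) fed 60 kcal% fat diet for 8 weeks, then randomized by body weight and fed glucose. Dosed orally once daily for 6 weeks in vehicle of 0.5% microcrystalline cellulose plus 1.6% lactose. Groups: high-fat vehicle, metformin 250 mg/kg positive control, chow-fed vehicle. Body weight and food intake recorded daily.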

[12] = system: Mus musculus; experiment: Antidiabetic activity in C57BLKS/J-db/db mouse assessed as alleviation of glucose tolerance at 50 mg/kg/day, po for 3 weeks measured after 120 mins by intraperitoneal glucose tolerance test; assay type: functional, organism-based; outline: as §1
[13] = system: Mus musculus; experiment: Antidiabetic activity in high fat diet-fed C57BL/6J mouse assessed as alleviation of insulin resistance at 15 mg/kg/day, po for 4 weeks measured after 60 mins by insulin tolerance test; assay type: functional, organism-based
Outline: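 Male C57BL/6J mice were fed a 60 kcal% fat diet for 8 weeks, randomized, then gavaged daily in 0.5% microcrystalline cellulose/1.6% lactose vehicle. ITT was run at 4 weeks: 6 h fast, insulin 0.75 U/kg ip, blood glucose at 0, 15, 30, 60, 90 and 120 min. Mean ± SE, n = 5–8.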

[14] = system: Mus musculus; experiment: Antidiabetic activity in C57BLKS/J-db/db mouse assessed as decrease in fed blood glucose level at 50 mg/kg/day, po for 3 weeks; assay type: functional; design: scale not given: the % may be the effect or the level left
[15] = system: Mus musculus; experiment: Toxicity in C57BLKS/J-db/db mouse assessed as change in liver to body weight ratio at 50 mg/kg/day, po for 6 weeks; assay type: organism-based; design: route oral; conditions: in vivo, 1008 h
Outline: (§3)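 db/db mice (half male, half female) were dosed by oral gavage daily for 6 weeks in 0.5% microcrystalline cellulose/1.6% lactose vehicle. Body weight and food intake were recorded daily. Mice were killed after the final dose, and liver and fat depots were weighed and expressed relative to body weight.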

[16] = Stability in acidic buffer at pH 2 after 6 hrs by HPLC; assay type: physicochemical; conditions: buffer, pH 2, 6 h
Outline: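 A 0.5 mg/mL solution in acetonitrile was adjusted to pH 2 with H3PO4 and analyzed over 6 h by HPLC. Conditions: C18 column at 25 °C, 58% acetonitrile in 0.05 mol/L KH2PO4/0.005 mol/L SDS, 1 mL/min, detection at 320 nm.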

[17] = system: L6; experiment: Increase in glucose uptake in rat differentiated L6 myotubes at 2.5 uM after 1 hr; assay type: functional; outline: as §2
[18] = system: Mus musculus; experiment: Toxicity in C57BLKS/J-db/db mouse assessed as change in adipose tissue mass at 50 mg/kg/day, po for 6 weeks; assay type: organism-based; design: route oral; conditions: in vivo, 1008 h; outline: as §3
[19] = system: L6; experiment: Increase in glucose uptake in rat differentiated L6 myotubes at 20 uM in presence of 10 nM AMPK inhibitor compound C; assay type: functional, cell-based
[20] = system: Mus musculus; experiment: Toxicity in C57BLKS/J-db/db mouse assessed as change in body weight at 50 mg/kg/day, po for 6 weeks; assay type: organism-based; design: route oral; conditions: in vivo, 1008 h; outline: as §3

Activity [2]: Dose-dependent effect
Stability [16]: Stable
SMILES: COc1ccc2c(c1OC)C(C)(C)[N+]1=C(C2)c2cc3c(cc2CC1)OCO3.[Cl-] [8,8-dimethyldihydroberberine]
inhibition [1]: Dose-dependent effect
Activity [3]: Active
Activity [4]: 40%
Activity [5]: Dose-dependent effect
Activity [6]: 45%
Activity [7]: Active
Activity [8]: 84%
Activity [9]: Active
Activity [10]: 24%
Activity [11]: Non-toxic
Activity [12]: Active
Activity [13]: Active
Activity [14]: 24%
Activity [15]: Non-toxic
Activity [17]: 48%
Activity [18]: Non-toxic
Activity [19]: inactive
Activity [20]: Non-toxic
